Screens deposited in PubChem by several laboratories.
Shown are actives, neighbours in structure and some others; about 2.6% of the full set was active somewhere.
CHT PAM – allosterically activates the human high affinity choline transporter | Q9GZV3 | CHT-expressing cells, membrane potential dye, choline EC20; hits give high values; LV-AA mutant CHT in HEK293 cells | B-score at 10 µM | actives 0.49% (n = 310,000);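 active = initial fluorescence not abnormally high and integrated response B-score, plate-corrected, over 3 SD above library mean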
Target sequence (Q9GZV3 whole entry, looked up): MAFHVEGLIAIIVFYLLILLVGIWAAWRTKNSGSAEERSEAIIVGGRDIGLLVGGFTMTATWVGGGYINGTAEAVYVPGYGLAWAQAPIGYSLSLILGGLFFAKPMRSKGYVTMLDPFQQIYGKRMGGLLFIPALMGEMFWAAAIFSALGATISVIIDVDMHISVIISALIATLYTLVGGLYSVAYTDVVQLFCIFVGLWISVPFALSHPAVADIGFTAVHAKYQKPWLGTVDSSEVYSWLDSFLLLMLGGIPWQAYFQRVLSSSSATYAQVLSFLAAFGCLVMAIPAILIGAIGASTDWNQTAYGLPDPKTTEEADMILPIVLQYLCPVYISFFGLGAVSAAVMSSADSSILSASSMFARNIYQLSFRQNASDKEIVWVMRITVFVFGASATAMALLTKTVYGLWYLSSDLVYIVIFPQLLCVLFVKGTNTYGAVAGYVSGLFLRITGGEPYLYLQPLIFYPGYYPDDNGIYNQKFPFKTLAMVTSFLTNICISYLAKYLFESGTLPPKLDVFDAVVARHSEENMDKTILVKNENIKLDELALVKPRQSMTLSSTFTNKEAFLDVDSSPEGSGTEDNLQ
Rad51 HR inh – Rad51 (human) homologous recombination inhibition | Q06609 | hRad51 DNA strand exchange, fluorescence dequenching | inhibition, % at 10 µM | actives 0.085% (n = 200,000) | AID 1385;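 active = inhibition above 40% at the single screening dose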;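 also: 0% = DMSO control wells and 100% = blanks with heterologous ssDNA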
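Test system: preformed human Rad51 ssDNA filaments; also added: Donor/quencher-labelled 47-bp dsDNA substrate; doses: 10 µM final, single point; times: 37 °C 15-min filament assembly, 30-min compound preincubation, 15-min exchange; detection: FRET fluorescence dequenching, excitation 485 nm, emission 520 nm; read-out basis: Fluorescence-based percent inhibition, control- and blank-normalised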
KCC2 mod – KCC2 (human) Cl- transport modulation. Q9H2X9. KCC2 cells, thallium flux FluoZin-2 fluorescence. B-score of Tl+ flux slope (higher = more flux/activation; lower = inhibition) at 10 µM. actives 2.2% (n = 190,000). AID 1456;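 active = thallium flux slope and its plate-corrected score both differing from the plate sample mean at a set confidence after two filtering rounds, in either direction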;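 also: slope of fluorescence scaled to starting intensity during 10 to 20 s after thallium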
CHT inh – inhibitors of human choline transporter CHT; CHT-expressing cells, membrane potential dye, choline response; hits give low values; B-score at 10 µM; actives 0.86% (n = 310,000); AID 488975;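 active = B-score over 3 SD under the library average, and starting fluorescence ratio not unusually high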;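 also: choline stimulus applied at its EC90 after an EC20 pre-addition; B-score computed on integrated fluorescence ratio after choline addition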
KCC2 secondary – confirmation of human KCC2 transport modulators | shares compounds with KCC2 mod | HEK293-KCC2, thallium flux, FluoZin2 fluorescence; hits give high values | normalised thallium flux (F/F0 slope) at 10 µM | actives 15% (n = 3,700);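 active = thallium flux slope above the same plate's solvent-only control mean plus 3 SD; inconclusive = the two replicate wells disagree; inactive = no significant difference from solvent-only control wells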
KCC2 bumet counter – bumetanide-insensitive thallium flux in KCC2 cells with ouabain, counter-screen | shares compounds with KCC2 mod | HEK293-KCC2 + bumetanide/ouabain, thallium flux FluoZin2; hits give high values | normalized thallium flux at 10 µM | actives 49% (n = 3,700);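 active = thallium entry rate above the same plate's blocked-transporter control wells by more than 3 SD; inconclusive = the two repeat wells disagree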;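 also: raw slope of fluorescence over initial fluorescence between 10 and 20 s after thallium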
KCC2 sec2 – confirmation of human KCC2 transport modulators | actives 23% (n = 3,700) | HEK293-KCC2, thallium flux FluoZin2 fluorescence; actives lie on both sides; F/F0 rise rate, 10–20 s post-thallium | shares compounds with KCC2 mod | normalized thallium flux at 10 µM;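 active = thallium flux slope more than 3 SD above or below the plate's solvent-only control mean, mostly below; inconclusive = the two repeat wells disagreed; inactive = no significant shift from solvent-only controls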;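 also: raw slope with 0.1% DMSO as baseline and bumetanide as block control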
HEK293 Tl flux – counter-screen for KCC2 modulators: effect in parental HEK293 cells. shares compounds with KCC2 mod. thallium flux FluoZin2, ouabain; baseline-ratio fluorescence slope, 10–20 s after thallium. thallium flux rate (normalised fluorescence) at 10 µM. actives 46% (n = 3,700). AID 1716;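 active = thallium flux rate significantly above the same plate's solvent-only control wells, beyond their mean plus 3 SD; inconclusive = the two replicate wells gave conflicting results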
KCC2 ouabain – modulates human KCC2 on retest with ouabain | HEK293-KCC2, thallium flux FluoZin2 fluorescence; bidirectional: low = inhibitor, high = activator | actives 48% (n = 3,700) | raw Tl+ flux slope (below DMSO = inhibition, above = activation) at 10 µM | shares compounds with KCC2 mod;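 active = thallium flux slope beyond 3 SD from same-plate DMSO control mean in most replicates, usually higher, sometimes lower; inconclusive = repeat tests gave conflicting results; inactive = no significant difference from controls in most replicates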;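 also: slope of initial-normalized fluorescence between seconds 10 and 20 after thallium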
HEK counter2 – acts in parental HEK cells, second KCC2 counter-screen; shares compounds with KCC2 mod; HEK293 parental, thallium flux FluoZin-2 fluorescence slope; thallium flux slope at 10 µM; actives 33% (n = 3,700); AID 1718;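 active = thallium flux slope above the same plate's solvent-control mean plus 3 SD in both duplicate wells; inconclusive = duplicate wells that disagreed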;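 also: run without ouabain in cells lacking the KCC2 cotransporter; slope of fluorescence scaled to its starting value between 10 and 20 s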
Starred values were filed as active, the others as inactive.

What do the screens show for `Cc1ccc(C)c(N=Nc2ccc(O)c3ncccc23)c1`?
CHT PAM: inactive; Rad51 HR inh: 4.5; KCC2 mod: 13*; CHT inh: inactive; KCC2 secondary: inconclusive; KCC2 bumet counter: 0.0118*; KCC2 sec2: 0.0321; HEK293 Tl flux: 0.0105*; KCC2 ouabain: 0.032*; HEK counter2: inconclusive

Results for COc1ccc(OCC(=O)NNC(=O)c2cc3ccccc3o2)cc1 ?
CHT PAM: inactive; Rad51 HR inh: 0.7; KCC2 mod: 5.1*; CHT inh: inactive; KCC2 secondary: 0.0134*; KCC2 bumet counter: 0.0174*; KCC2 sec2: 0.0318; HEK293 Tl flux: inconclusive; KCC2 ouabain: inconclusive; HEK counter2: 0.0125

How did CCOC(=O)c1c(-c2ccccc2)csc1NC(=O)CSc1nnnn1C do in these assays?
CHT PAM: inactive; Rad51 HR inh: 3.8; KCC2 mod: -4.71*; CHT inh: inactive; KCC2 secondary: 0.00542; KCC2 bumet counter: 0.00429; KCC2 sec2: 0.0284; HEK293 Tl flux: 0.00756; KCC2 ouabain: inconclusive; HEK counter2: inconclusive

How did COc1cc2c(cc1OC)C(c1ccc(Br)cc1)NC(=O)C2 (stereo not drawn) do in these assays?
CHT PAM: inactive; CHT inh: inactive

How did C[C@]12CCC(O)CC1=CCC1C2CC[C@]2(C)/C(=N\NC(N)=S)CCC12 (stereo partly drawn) do in these assays?
CHT PAM: inactive; CHT inh: inactive

How did O=c1c2cnn(-c3ccccc3)c2nc(-c2ccco2)n1-c1ccccc1 do in these assays?
CHT PAM: inactive; Rad51 HR inh: -14.6; CHT inh: inactive

Results for Cc1ccc(NC(=O)CCC(=O)OCC(=O)c2ccc(Oc3ccc([N+](=O)[O-])cc3)cc2)c(C)c1 ?
CHT PAM: inactive; Rad51 HR inh: -6.1; KCC2 mod: -0.864; CHT inh: inactive

What do the screens show for `CCN(Cc1ccccc1)C(=O)COC(=O)Cn1cnc2ccccc21`?
CHT PAM: inactive; Rad51 HR inh: 3.6; KCC2 mod: 0.429; CHT inh: inactive

How did Cc1cccc(N2CCN(C3CCCCC3NS(=O)(=O)c3ccccc3)CC2C)c1 (stereo not drawn) do in these assays?
CHT PAM: inactive; CHT inh: inactive

Results for CC1(C)Cc2c(C#N)c(N3CCCC3)nc(-c3ccco3)c2CO1 ?
CHT PAM: inactive; Rad51 HR inh: 4.4; CHT inh: inactive

What do the screens show for `C/C(=N\NC(=O)c1cc(Br)ccc1O)c1cccs1`?
CHT PAM: inactive; Rad51 HR inh: 5.0; KCC2 mod: 15*; CHT inh: inactive; KCC2 secondary: 0.00867; KCC2 bumet counter: 0.031*; KCC2 sec2: 0.0431*; HEK293 Tl flux: 0.0304*; KCC2 ouabain: 0.0369*; HEK counter2: 0.0335*

What do the screens show for `O=C(/C=C/c1ccccc1)Nc1nnc(-c2ccco2)o1`?
CHT PAM: inactive; Rad51 HR inh: -5.3; KCC2 mod: 2.79*; CHT inh: inactive; KCC2 secondary: 0.007; KCC2 bumet counter: 0.00833*; KCC2 sec2: 0.0277; HEK293 Tl flux: inconclusive; KCC2 ouabain: 0.0192; HEK counter2: 0.0102

Results for O=C(COc1ccccc1)NNC(=O)COc1ccc([N+](=O)[O-])cc1 ?
CHT PAM: inactive; Rad51 HR inh: -11.9; KCC2 mod: -0.746; CHT inh: inactive

Results for C/C(=N\NC(=O)CSc1nnc(C)s1)c1ccc(Cl)cc1 ?
CHT PAM: inactive; Rad51 HR inh: 5.1; KCC2 mod: 1.21; CHT inh: inactive

Results for Cc1ccc(C)c(N2CCN(C(=O)Cc3c(C(=O)O)[nH]c4ccc(Cl)cc34)CC2)c1 ?
CHT PAM: inactive; KCC2 mod: -0.0412; CHT inh: inactive

What do the screens show for `CS(=O)(=O)NCCCCCCNS(C)(=O)=O`?
CHT PAM: inactive; Rad51 HR inh: 0.5; KCC2 mod: 0.382; CHT inh: inactive

Results for CCOC(=O)c1sc(NS(=O)(=O)c2ccc(NC(C)=O)cc2)nc1C ?
CHT PAM: inactive; Rad51 HR inh: -3.9; KCC2 mod: 0.113; CHT inh: inactive

How did CCC12CN3CCN(CC(C3)/C1=N\NC(=O)Nc1ccccc1)C2 do in these assays?
CHT PAM: inactive; KCC2 mod: 0.271; CHT inh: inactive

Results for CCOc1ccc(NC(=S)NC(=O)c2c(Cl)cnn2CC)c([N+](=O)[O-])c1 ?
CHT PAM: inactive; Rad51 HR inh: 8.4; KCC2 mod: 18.6*; CHT inh: inactive; KCC2 secondary: 0.0179*; KCC2 bumet counter: 0.0558*; KCC2 sec2: 0.0341; HEK293 Tl flux: 0.0287*; KCC2 ouabain: 0.0444*; HEK counter2: 0.0138*

What do the screens show for `CC(/C=C\C=C\c1ccccc1)=N\NC(=O)c1cncc(Br)c1`?
CHT PAM: inactive; Rad51 HR inh: 5.3; KCC2 mod: 12.6*; CHT inh: inactive; KCC2 secondary: inconclusive; KCC2 bumet counter: 0.0289*; KCC2 sec2: 0.036; HEK293 Tl flux: 0.0377*; KCC2 ouabain: 0.0313*; HEK counter2: 0.0173*

What do the screens show for `COc1ccc(NC(=O)CSc2nc(-c3ccncc3)nn2CC(=O)N2CCCC2)cc1`?
CHT PAM: inactive; Rad51 HR inh: -2.9; KCC2 mod: -4.25*; CHT inh: inactive; KCC2 secondary: 0.0069; KCC2 bumet counter: 0.00477; KCC2 sec2: 0.0279; HEK293 Tl flux: 0.00737; KCC2 ouabain: 0.018; HEK counter2: 0.0105

How did Cc1ccc2c(Cl)cc(Cl)c(OCC(=O)Nc3cc(S(=O)(=O)N(C)C)ccc3C)c2n1 do in these assays?
CHT PAM: inactive; Rad51 HR inh: 1.9; KCC2 mod: -0.981; CHT inh: inactive
